# ChEMBL document CHEMBL1145255, “Synthesis and antifungal activity of 5-arylamino-4,7-dioxobenzo[b]thiophenes” (2005)
# Legend:
# Assay type in all cases: functional
# Pichia kudriavzevii = test: In vitro minimum inhibitory concentration against Candida krusei Berkout KCCM 11655 strain at 37 degree C after 1 day of treatment; settings: KCCM 11655, 24 h
# How it was run: (§1)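 Two-fold broth dilution MIC in modified Sabouraud dextrose broth, inoculum about 1 × 10⁵ cells/mL, incubated at 37 °C. MIC was read after 1 day for the Candida species and after 2 days for A. niger.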
# Aspergillus niger = test: In vitro minimum inhibitory concentration against Aspergillus niger KCTC 1231 strain at 37 degree C after 2 day of treatment; settings: KCTC 1231, 48 h; how it was run: as §1
# Candida albicans = test: In vitro minimum inhibitory concentration against Candida albicans Berkout KCCM 50235 strain at 37 degree C after 1 day of treatment; settings: KCCM 50235, 24 h; how it was run: as §1
# Candida tropicalis = test: In vitro minimum inhibitory concentration against Candida tropicalis Berkout KCCM 50662 strain at 37 degree C after 1 day of treatment; settings: KCCM 50662, 24 h; how it was run: as §1
SMILES,MIC (Pichia kudriavzevii),MIC (Aspergillus niger),MIC (Candida albicans),MIC (Candida tropicalis)
O=C1C(Nc2ccc(C(F)(F)F)cc2)=C(Cl)C(=O)c2sc(CO)cc21,3.2 µg/mL,50 µg/mL,50 µg/mL,0.4 µg/mL
O=C1C(Nc2ccc(F)cc2)=C(Cl)C(=O)c2sc(CO)cc21,1.6 µg/mL,50 µg/mL,12.5 µg/mL,0.4 µg/mL
Nc1nc(=O)[nH]cc1F [FLUCYTOSINE],6.3 µg/mL,12.5 µg/mL,6.3 µg/mL,12.5 µg/mL
COC(=O)c1cc2c(s1)C(=O)C=CC2=O,> 50 µg/mL,> 50 µg/mL,> 50 µg/mL,25 µg/mL
COC(=O)c1cc2c(s1)C(=O)C(Cl)=C(Nc1ccc(Br)cc1)C2=O,25 µg/mL,25 µg/mL,0.8 µg/mL,3.2 µg/mL
Cc1ccc(NC2=CC(=O)c3sc(CO)cc3C2=O)cc1,25 µg/mL,3.2 µg/mL,> 50 µg/mL,25 µg/mL
COC(=O)c1cc2c(s1)C(=O)C=C(Nc1ccc(Br)cc1)C2=O,12.5 µg/mL,50 µg/mL,50 µg/mL,0.2 µg/mL
O=C1C(Nc2ccccc2)=CC(=O)c2sc(CO)cc21,6.3 µg/mL,0.8 µg/mL,50 µg/mL,0.8 µg/mL
COC(=O)c1cc2c(s1)C(=O)C(Cl)=C(Nc1ccc(F)cc1)C2=O,25 µg/mL,12.5 µg/mL,12.5 µg/mL,6.3 µg/mL
Cc1ccc(NC2=C(Cl)C(=O)c3sc(CO)cc3C2=O)cc1,0.8 µg/mL,50 µg/mL,50 µg/mL,1.6 µg/mL
COC(=O)c1cc2c(s1)C(=O)C=C(Nc1ccc(Cl)cc1)C2=O,25 µg/mL,50 µg/mL,50 µg/mL,6.3 µg/mL
COC(=O)c1cc2c(s1)C(=O)C=C(Nc1ccc(OC)cc1)C2=O,25 µg/mL,> 50 µg/mL,> 50 µg/mL,6.3 µg/mL
COc1ccc(NC2=C(Cl)C(=O)c3sc(CO)cc3C2=O)cc1,3.2 µg/mL,50 µg/mL,25 µg/mL,1.6 µg/mL
O=C1C(Nc2ccc(Cl)cc2)=C(Cl)C(=O)c2sc(CO)cc21,1.6 µg/mL,> 50 µg/mL,12.5 µg/mL,0.4 µg/mL
O=C1C(Nc2ccc(Br)cc2)=CC(=O)c2sc(CO)cc21,3.2 µg/mL,3.2 µg/mL,50 µg/mL,12.5 µg/mL
COC(=O)c1cc2c(s1)C(=O)C(Cl)=C(Nc1ccc(C)cc1)C2=O,25 µg/mL,50 µg/mL,0.8 µg/mL,12.5 µg/mL
O=C1C(Nc2ccc(O)cc2)=CC(=O)c2sc(CO)cc21,12.5 µg/mL,0.8 µg/mL,0.8 µg/mL,0.8 µg/mL
O=C1C(Nc2ccc(F)cc2)=CC(=O)c2sc(CO)cc21,> 25 µg/mL,25 µg/mL,50 µg/mL,12.5 µg/mL
COC(=O)c1cc2c(s1)C(=O)C=C(Nc1ccc(O)cc1)C2=O,12.5 µg/mL,50 µg/mL,50 µg/mL,0.4 µg/mL
COC(=O)c1cc2c(s1)C(=O)C(Cl)=C(Nc1ccccc1)C2=O,6.3 µg/mL,12.5 µg/mL,0.8 µg/mL,3.2 µg/mL
O=C1C(Nc2ccc(Br)cc2)=C(Cl)C(=O)c2sc(CO)cc21,0.8 µg/mL,50 µg/mL,50 µg/mL,0.8 µg/mL
COC(=O)c1cc2c(s1)C(=O)C(Cl)=C(Nc1ccc(O)cc1)C2=O,6.3 µg/mL,50 µg/mL,12.5 µg/mL,0.8 µg/mL
COC(=O)c1cc2c(s1)C(=O)C=C(Nc1ccc(I)cc1)C2=O,6.3 µg/mL,50 µg/mL,50 µg/mL,0.2 µg/mL
O=C1C(Nc2ccc(I)cc2)=CC(=O)c2sc(CO)cc21,25 µg/mL,3.2 µg/mL,50 µg/mL,1.6 µg/mL

# Now from value to compound:
MIC (Pichia kudriavzevii),MIC (Aspergillus niger),MIC (Candida albicans),MIC (Candida tropicalis),SMILES
25 µg/mL,3.2 µg/mL,6.3 µg/mL,1.6 µg/mL,COC(=O)c1cc2c(s1)C(=O)C(Cl)=C(Nc1ccc(I)cc1)C2=O
> 50 µg/mL,> 50 µg/mL,> 50 µg/mL,25 µg/mL,O=C1C(Nc2ccc(O)cc2)=C(Cl)C(=O)c2sc(CO)cc21
> 25 µg/mL,25 µg/mL,> 50 µg/mL,12.5 µg/mL,O=C1C(Nc2ccc(Cl)cc2)=CC(=O)c2sc(CO)cc21
1.6 µg/mL,50 µg/mL,50 µg/mL,1.6 µg/mL,O=C1C(Nc2ccc(I)cc2)=C(Cl)C(=O)c2sc(CO)cc21
1.6 µg/mL,12.5 µg/mL,6.3 µg/mL,3.2 µg/mL,O=C1C(Nc2ccccc2)=C(Cl)C(=O)c2sc(CO)cc21
25 µg/mL,3.2 µg/mL,3.2 µg/mL,0.8 µg/mL,COc1ccc(NC2=CC(=O)c3sc(CO)cc3C2=O)cc1
6.3 µg/mL,50 µg/mL,50 µg/mL,3.2 µg/mL,COC(=O)c1cc2c(s1)C(=O)C=C(Nc1ccc(C)cc1)C2=O
12.5 µg/mL,0.8 µg/mL,0.8 µg/mL,0.8 µg/mL,O=C1C(Nc2ccc(C(F)(F)F)cc2)=CC(=O)c2sc(CO)cc21
50 µg/mL,50 µg/mL,> 50 µg/mL,25 µg/mL,O=C1C=CC(=O)c2sc(CO)cc21
12.5 µg/mL,50 µg/mL,50 µg/mL,6.3 µg/mL,COC(=O)c1cc2c(s1)C(=O)C=C(Nc1ccccc1)C2=O
25 µg/mL,50 µg/mL,12.5 µg/mL,1.6 µg/mL,COC(=O)c1cc2c(s1)C(=O)C(Cl)=C(Nc1ccc(C(F)(F)F)cc1)C2=O
1.6 µg/mL,50 µg/mL,50 µg/mL,12.5 µg/mL,COC(=O)c1cc2c(s1)C(=O)C=C(Nc1ccc(C(F)(F)F)cc1)C2=O
3.2 µg/mL,50 µg/mL,3.2 µg/mL,6.3 µg/mL,COC(=O)c1cc2c(s1)C(=O)C(Cl)=C(Nc1ccc(OC)cc1)C2=O
25 µg/mL,> 50 µg/mL,> 50 µg/mL,25 µg/mL,COC(=O)c1cc2c(s1)C(=O)C=C(Nc1ccc(F)cc1)C2=O
25 µg/mL,25 µg/mL,12.5 µg/mL,6.3 µg/mL,COC(=O)c1cc2c(s1)C(=O)C(Cl)=C(Nc1ccc(Cl)cc1)C2=O
